Each block holds one compound with its values, some of them ahead of it. Active and inactive are the calls of the source. The calls are words filed in the database; no cut-off is given here.
What was measured:
[1] = Drug level treated with BSIH assessed as metabolite formation at 500 uM after 24 hrs in presence of H2O2 by 1H-NMR spectroscopic analysis
[2] = tested on: ARPE-19; assay: Cytoprotective activity against H2O2-induced toxicity in human ARPE19 cells up to 100 uM pretreated for 5 hrs followed by H2O2 addition after 19 hrs by CellTiter-blue assay; format: functional, cell-based
Summary of the method: (§1)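 ARPE-19 human retinal pigment epithelial cells pre-incubated 5 h with a range of compound concentrations, then given H2O2 at 200 μM. Viability read 19 h after peroxide addition by CellTiter Blue. Expressed as percent of untreated control (100%).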

[3] = tested on: ARPE-19; assay: Cytotoxicity against human ARPE19 cells assessed as reduction in cell viability up to 100 uM after 72 hrs by CellTiter-blue assay; format: cell-based; conditions: arpe-19, 72 h
Summary of the method: (§2)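 Inherent toxicity tested on ARPE-19 cells. Compounds at concentrations up to 100 μM for 72 h. Viability read by CellTiter Blue assay.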

[4] = tested on: ARPE-19; assay: Cytoprotective activity against H2O2-induced toxicity in human ARPE19 cells pretreated for 5 hrs followed by H2O2 addition after 19 hrs by CellTiter-blue assay; format: functional, cell-based; summary of the method: as §1
[5] = Stability of the compound in phosphate buffered saline at pH 7.4 assessed as compound hydrolysis at 100 uM after 24 hrs by UV-Vis spectrophotometric analysis; format: physicochemical; conditions: buffer, pH 7.4, 24 h
Summary of the method: (§3)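 Compound at 100 μM dissolved in PBS pH 7.4 or in minimal essential medium. UV-Vis spectra of freshly prepared and 24-h aged solutions kept at ambient temperature were compared.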

[6] = Stability of the compound in minimal essential medium assessed as compound hydrolysis at 100 uM at pH 7.4 after 24 hrs by UV-Vis spectrophotometric analysis; summary of the method: as §3
[7] = Drug metabolism in RPMI media assessed as equilibrium hydrolysis constant at 100 uM; format: physicochemical
[8] = Half-life in RPMI media at 100 uM; format: physicochemical
[9] = Stability of the compound in aqueous solvent at 500 uM after 24 hrs in presence of H2O2 by 1H-NMR spectroscopic analysis; format: physicochemical; conditions: buffer
[10] = Drug level treated with BSIH in DMSO assessed as metabolite formation at 100 uM at pH 7.4 after overnight incubation in presence of H2O2 by UV-vis spectrometric analysis
[11] = tested on: ARPE-19; assay: Cytotoxicity against human ARPE19 cells assessed as reduction in cell viability at 100 uM after 72 hrs by CellTiter-blue assay relative to control; format: cell-based; conditions: arpe-19, 72 h; summary of the method: as §2
[12] = Stability of the compound in minimal essential medium assessed as compound hydrolysis at 100 uM within 24 hrs by UV-Vis spectrophotometric analysis
[13] = Stability of the compound in phosphate buffered saline at pH 7.4 assessed as compound hydrolysis at 100 uM within 20 mins by UV-Vis spectrophotometric analysis; format: physicochemical; conditions: buffer, pH 7.4, 20 min
[14] = Stability of the compound in phosphate buffered saline at pH 7.4 assessed as compound hydrolysis at 100 uM up to 24 hrs by UV-Vis spectrophotometric analysis; format: physicochemical; conditions: buffer, pH 7.4, 24 h; summary of the method: as §3
[15] = Stability of the compound in phosphate buffered saline assessed as parent compound remaining at 100 uM at pH 7.4 after 20 mins by UV-vis spectrophotometric analysis; format: physicochemical; conditions: read-out: Stability
[16] = Stability of the compound in phosphate buffered saline assessed as parent compound remaining at 500 uM at pH 7.4 after 20 mins by UV-vis spectrophotometric analysis; format: physicochemical; conditions: read-out: Stability
[17] = Stability of the compound in minimal essential medium assessed as compound hydrolysis at 100 uM at pH 7.4 within 20 mins by UV-Vis spectrophotometric analysis
[18] = Stability of the compound in minimal essential medium assessed as compound hydrolysis at 100 uM at pH 7.4 up to 24 hrs by UV-Vis spectrophotometric analysis; summary of the method: as §3
[19] = Drug metabolism in D2O/5% DMSO-d6 assessed as formation of aldehyde proton of salicylaldehyde at 500 uM after 1 hr by 1H-NMR spectroscopic analysis; format: physicochemical
[20] = Drug metabolism in D2O/5% DMSO-d6 assessed as formation of hydrazone proton at 500 uM after 1 hr by 1H-NMR spectroscopic analysis; format: physicochemical
[21] = Drug metabolism in phosphate buffered saline at pH 7.4 assessed as equilibrium hydrolysis constant measured at 1 min interval for 20 mins by UV-vis spectrophotometric method; format: physicochemical; conditions: buffer, pH 7.4, 20 min
[22] = Stability of the compound in aqueous solvent assessed as parent compound remaining at 100 uM after 24 hrs in presence of H2O2 by 1H-NMR spectrometric method; format: physicochemical; conditions: aqueous solvent with H2O2; read-out: Stability
[23] = Drug metabolism in phosphate buffered saline at pH 7.4 assessed as formation of isoniazid by measuring elution time at 100 uM after 24 hrs in presence of H2O2 by LC-MS analysis; format: physicochemical; conditions: buffer, pH 7.4, 24 h
[24] = Drug metabolism in phosphate buffered saline at pH 7.4 assessed as formation of salicylaldehyde by measuring retention time at 100 uM after 24 hrs in presence of H2O2 by LC-MS analysis; format: physicochemical; conditions: buffer, pH 7.4, 24 h
[25] = Drug metabolism in phosphate buffered saline at pH 7.4 assessed as formation of SIH by measuring elution time at 100 uM after 24 hrs in presence of H2O2 by LC-MS analysis; format: physicochemical; conditions: buffer, pH 7.4, 24 h
[26] = Stability of the compound in Britton-Robinson buffer at pH 12 assessed as parent compound remaining at 100 uM by UV-vis spectrometric analysis; format: physicochemical; conditions: read-out: Stability
[27] = Stability of the compound in Britton-Robinson buffer at pH 8 assessed as parent compound remaining at 100 uM by UV-vis spectrometric analysis; format: physicochemical; conditions: read-out: Stability
[28] = Stability of the compound in Britton-Robinson buffer at pH 10 assessed as parent compound remaining at 100 uM by UV-vis spectrometric analysis; format: physicochemical; conditions: read-out: Stability
[29] = Stability of the compound in Britton-Robinson buffer at pH 6 assessed as parent compound remaining at 100 uM by UV-vis spectrometric analysis; format: physicochemical; conditions: read-out: Stability
[30] = Stability of the compound in Britton-Robinson buffer at pH 4 assessed as parent compound remaining at 100 uM by UV-vis spectrometric analysis; format: physicochemical; conditions: read-out: Stability
[31] = Stability of the compound in Britton-Robinson buffer at pH 2 assessed as parent compound remaining at 100 uM by UV-vis spectrometric analysis; format: physicochemical; conditions: read-out: Stability
[32] = Drug metabolism in D2O/5% DMSO-d6 assessed as pinacol dissociation by measuring formation of boronic acid form of BASIH at 500 uM after 1 hr by 1H-NMR spectroscopic analysis; format: physicochemical
[33] = Drug metabolism in DMSO-d6 assessed as formation of pinacol boronic ester form of BSIH at 10 mM by 1H-NMR spectroscopic analysis; format: physicochemical; conditions: 10000 µM
[34] = Stability of the compound in D2O/5% DMSO-d6 assessed as parent compound remaining at 500 uM after 1 hr by 1H-NMR spectroscopic analysis; format: physicochemical; conditions: read-out: Stability
[35] = Drug metabolism in DMSO-d6 assessed as formation of hydrazone proton at 10 mM by 1H-NMR spectroscopic analysis; format: physicochemical; conditions: 10000 µM

Structure (SMILES): NNC(=O)c1ccncc1 [ISONIAZID]
Drug metabolism [1]: Metabolite detected
Activity [2]: inactive
Activity [3]: Non-Toxic

Structure (SMILES): O=Cc1ccccc1O [SALICYLADEHYDE]
Drug metabolism [1]: Metabolite detected
Activity [4]: Dose-dependent effect
Activity [3]: Non-Toxic

Structure (SMILES): O=Cc1ccccc1B(O)O
Activity [4]: Dose-dependent effect
Activity [3]: Non-Toxic

The next lines start with results.

Stability [5]: Stable
K [7]: 5 ×10⁻⁴ M
half-life at 100 µM [8]: 162 min
Stability [9]: Stable
Structure (SMILES): O=C(N/N=C/c1ccccc1O)c1ccncc1 [SALINAZID]
Stability [6]: Unstable
Activity [4]: Dose-dependent effect
Drug metabolism [10]: Metabolite detected
Activity [11]: 30%
Stability [12]: Unstable

Stability [13]: Unstable
Stability [14]: Stable
remaining at 20 min, 100 µM [15]: 68%
remaining at 20 min, 500 µM [16]: 84%
Structure (SMILES): O=C(N/N=C/c1ccccc1B(O)O)c1ccncc1

Stability [13]: Unstable
Stability [14]: Stable
Drug metabolism [19]: 9.9 ppm
Drug metabolism [20]: Metabolite_Notdetected
K [21]: 1.5 ×10⁻⁵ M
remaining at 24 h, 100 µM [22]: 25%
Time [23]: 2 min
Retention_time [24]: 12 min
Time [25]: 13 min
remaining at 100 µM [26]: 50%
remaining at 100 µM [27]: 65%
remaining at 100 µM [28]: 67%
remaining at 100 µM [29]: 36%
remaining at 100 µM [30]: 26%
remaining at 100 µM [31]: 9%
Drug metabolism [32]: 1.03 ppm
Drug metabolism [33]: 1.34 ppm
remaining at 1 h, 500 µM [34]: 80%
Drug metabolism [35]: 8.79 ppm
Structure (SMILES): CC1(C)OB(c2ccccc2/C=N/NC(=O)c2ccncc2)OC1(C)C
Stability [17]: Unstable
Stability [18]: Stable
Activity [4]: Dose-dependent effect
Activity [3]: Non-Toxic

From ChEMBL document CHEMBL4052786, “The hydrolytic susceptibility of prochelator BSIH in aqueous solutions” (Bioorg Med Chem Lett, 2017)
